pIC50: −log10 of the molar value. Active and inactive are the calls of the source. No cut-off for these calls is given here.

These results are taken from ChEMBL document CHEMBL5661979, “Pharmacological inhibition of BMK1 suppresses tumor growth through promyelocytic leukemia protein” (Cancer Cell, 2010).

One data set relates to HeLa. Description: Antitumor activity against human HeLa cells xenografted in NOD/SCID mouse assessed as reduction tumor growth at 50 mg/kg, ip administered on day 14 post implantation measured after 28 days. The conditions noted are these: time 14.0 day. It counts as functional, organism-based. In short, it runs like this: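 HeLa cells (5×10^5, in DMEM) were injected s.c. into the right flank of 6-week-old Nod/Scid mice on day 0. Dosing was 50 mg/kg i.p. twice daily, starting on day 1, 7 or 14 and continuing to day 28; controls received carrier. 6 mice per treated group. Tumors were measured every 2–3 days.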
For orientation: In xenograft studies the graft and the host belong to different species.

Data set [1] concerns the target Interleukin-1 receptor-associated kinase 4 (Homo sapiens, UniProt Q9NWZ3). The experiment in a line: Inhibition of IRAK4 in human HeLa cells lysate pre incubated for 15 mins followed by ADP acyl phosphate probe addition and measured after 10 mins by LC-MS/MS analysis. It counts as subcellular.
The target of data set [2] is Macrophage-stimulating protein receptor (Homo sapiens, UniProt Q04912). The experiment in a line: Inhibition of RON in human HeLa cells lysate at 50 uM pre incubated for 15 mins followed by ADP acyl phosphate probe addition and measured after 10 mins by LC-MS/MS analysis relative to control. The class given is subcellular. The conditions noted are these: time 25.0 min.

Data set [3] can be described thus: Inhibition of SRC/FYN/YES in human HeLa cells lysate pre incubated for 15 mins followed by ATP acyl phosphate probe addition and measured after 10 mins by LC-MS/MS analysis. It counts as subcellular.
Data set [4] deals with MAP/microtubule affinity-regulating kinase 3 (Homo sapiens, UniProt P27448). Description: Inhibition of MARK3 in human HeLa cells lysate pre incubated for 15 mins followed by ADP acyl phosphate probe addition and measured after 10 mins by LC-MS/MS analysis. The class given is subcellular.
Data set [5] deals with Serine/threonine-protein kinase WNK1 (Homo sapiens, UniProt Q9H4A3). Description: Inhibition of Wnk1 in human HeLa cells lysate at 50 uM pre incubated for 15 mins followed by ATP acyl phosphate probe addition and measured after 10 mins by LC-MS/MS analysis relative to control. It counts as subcellular. The note with it: time 25.0 min.
Data set [6] deals with Calcium/calmodulin-dependent protein kinase type II subunit gamma (Homo sapiens, UniProt Q13555). Description: Inhibition of CAMK2g in human HeLa cells lysate at 50 uM pre incubated for 15 mins followed by ADP acyl phosphate probe addition and measured after 10 mins by LC-MS/MS analysis relative to control. The note with it: time 25.0 min. It counts as subcellular. In short, it runs like this:
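KiNativ-type profiling in HeLa lysate (5 mg/mL total protein). Lysate preincubated 15 min with inhibitor at 50, 10, 2, 0.8 or 0 μM, then ATP or ADP acylphosphate probe added (5 μM final) for 10 min. Reaction stopped with urea and analysed by targeted MS, using up to four fragment ions per kinase peptide-probe conjugate. % inhibition calculated against untreated lysate. Duplicate reactions.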

Data set [7] is described as follows: Inhibition of PCTAIRE2/PCTAIRE3 in human HeLa cells lysate pre incubated for 15 mins followed by ADP acyl phosphate probe addition and measured after 10 mins by LC-MS/MS analysis. It counts as subcellular.
Data set [8] addresses T1, Serine/threonine-protein kinase 4 (Homo sapiens) (UniProt Q13043).
T1 sequence (whole entry): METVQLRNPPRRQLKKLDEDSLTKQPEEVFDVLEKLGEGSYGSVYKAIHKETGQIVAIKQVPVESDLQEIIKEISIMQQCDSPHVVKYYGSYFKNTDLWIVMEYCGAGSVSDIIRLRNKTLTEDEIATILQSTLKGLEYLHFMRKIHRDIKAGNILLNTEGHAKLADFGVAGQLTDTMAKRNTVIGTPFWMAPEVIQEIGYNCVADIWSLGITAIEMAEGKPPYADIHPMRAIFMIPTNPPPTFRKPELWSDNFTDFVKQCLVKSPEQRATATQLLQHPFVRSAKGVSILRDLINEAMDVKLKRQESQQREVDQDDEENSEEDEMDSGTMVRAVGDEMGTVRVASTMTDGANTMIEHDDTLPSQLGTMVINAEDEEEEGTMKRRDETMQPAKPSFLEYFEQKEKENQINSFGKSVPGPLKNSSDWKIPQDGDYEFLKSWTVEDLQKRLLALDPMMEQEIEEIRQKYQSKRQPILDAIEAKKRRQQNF
The experiment in a line: Inhibition of MST1 in human HeLa cells lysate at 2 uM pre incubated for 15 mins followed by ADP acyl phosphate probe addition and measured after 10 mins by LC-MS/MS analysis relative to control. It counts as subcellular. The conditions noted are these: time 25.0 min.

A short description of data set [9]: Plasma concentration in C57Bl/6 mouse at 50 mg/kg, ip administered for 8 day and measured 8 hr post last dose by LC-MS/MS analysis. It counts as ADME, organism-based.
The target in data set [10] is Glycogen synthase kinase-3 beta (Homo sapiens, UniProt P49841). Description: Inhibition of GSK3B isoform 2 in human HeLa cells lysate pre incubated for 15 mins followed by ADP acyl phosphate probe addition and measured after 10 mins by LC-MS/MS analysis. The class given is subcellular.
The target in data set [11] is Rho-associated protein kinase (Homo sapiens, UniProt O75116+Q13464). The experiment in a line: Inhibition of ROCK1/2 in human HeLa cells lysate at 50 uM pre incubated for 15 mins followed by ATP acyl phosphate probe addition and measured after 10 mins by LC-MS/MS analysis relative to control. It counts as subcellular. The conditions noted are these: time 25.0 min.

The target of data set [12] is Epidermal growth factor receptor (Homo sapiens, UniProt P00533). The experiment in a line: Inhibition of EGFR in human HeLa cells lysate pre incubated for 15 mins followed by ATP acyl phosphate probe addition and measured after 10 mins by LC-MS/MS analysis. The class given is subcellular.
Data set [13] addresses Cyclin-dependent kinase 16 (Homo sapiens, UniProt Q00536). The experiment in a line: Inhibition of PCTAIRE1 in human HeLa cells lysate at 50 uM pre incubated for 15 mins followed by ADP acyl phosphate probe addition and measured after 10 mins by LC-MS/MS analysis relative to control. The class given is subcellular. The conditions noted are these: time 25.0 min.
The target of data set [14] is T2, Non-receptor tyrosine-protein kinase TNK1 (Homo sapiens) (UniProt Q13470).
T2 sequence (whole entry): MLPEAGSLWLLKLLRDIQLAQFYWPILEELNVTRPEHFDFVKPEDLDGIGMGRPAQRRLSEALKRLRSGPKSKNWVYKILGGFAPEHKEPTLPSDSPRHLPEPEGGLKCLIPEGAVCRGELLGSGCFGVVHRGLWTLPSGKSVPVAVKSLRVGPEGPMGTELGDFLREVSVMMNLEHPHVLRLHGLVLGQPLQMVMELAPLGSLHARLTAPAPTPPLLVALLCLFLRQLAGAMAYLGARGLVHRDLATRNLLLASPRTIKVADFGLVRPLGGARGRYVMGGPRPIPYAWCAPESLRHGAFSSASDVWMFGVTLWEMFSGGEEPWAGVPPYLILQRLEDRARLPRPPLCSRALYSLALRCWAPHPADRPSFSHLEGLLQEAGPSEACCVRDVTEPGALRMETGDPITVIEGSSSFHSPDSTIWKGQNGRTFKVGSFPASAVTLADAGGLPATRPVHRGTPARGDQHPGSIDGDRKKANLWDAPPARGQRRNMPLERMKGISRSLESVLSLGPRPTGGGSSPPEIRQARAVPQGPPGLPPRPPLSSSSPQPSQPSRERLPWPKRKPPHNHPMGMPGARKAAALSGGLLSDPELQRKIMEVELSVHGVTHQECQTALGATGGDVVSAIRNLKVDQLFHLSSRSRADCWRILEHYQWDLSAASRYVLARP
Description: Inhibition of TNK1 in human HeLa cells lysate at 2 uM pre incubated for 15 mins followed by ADP acyl phosphate probe addition and measured after 10 mins by LC-MS/MS analysis relative to control. It counts as subcellular. The conditions noted are these: time 25.0 min.

Rho-associated protein kinase, sequence (O75116 whole entry, looked up): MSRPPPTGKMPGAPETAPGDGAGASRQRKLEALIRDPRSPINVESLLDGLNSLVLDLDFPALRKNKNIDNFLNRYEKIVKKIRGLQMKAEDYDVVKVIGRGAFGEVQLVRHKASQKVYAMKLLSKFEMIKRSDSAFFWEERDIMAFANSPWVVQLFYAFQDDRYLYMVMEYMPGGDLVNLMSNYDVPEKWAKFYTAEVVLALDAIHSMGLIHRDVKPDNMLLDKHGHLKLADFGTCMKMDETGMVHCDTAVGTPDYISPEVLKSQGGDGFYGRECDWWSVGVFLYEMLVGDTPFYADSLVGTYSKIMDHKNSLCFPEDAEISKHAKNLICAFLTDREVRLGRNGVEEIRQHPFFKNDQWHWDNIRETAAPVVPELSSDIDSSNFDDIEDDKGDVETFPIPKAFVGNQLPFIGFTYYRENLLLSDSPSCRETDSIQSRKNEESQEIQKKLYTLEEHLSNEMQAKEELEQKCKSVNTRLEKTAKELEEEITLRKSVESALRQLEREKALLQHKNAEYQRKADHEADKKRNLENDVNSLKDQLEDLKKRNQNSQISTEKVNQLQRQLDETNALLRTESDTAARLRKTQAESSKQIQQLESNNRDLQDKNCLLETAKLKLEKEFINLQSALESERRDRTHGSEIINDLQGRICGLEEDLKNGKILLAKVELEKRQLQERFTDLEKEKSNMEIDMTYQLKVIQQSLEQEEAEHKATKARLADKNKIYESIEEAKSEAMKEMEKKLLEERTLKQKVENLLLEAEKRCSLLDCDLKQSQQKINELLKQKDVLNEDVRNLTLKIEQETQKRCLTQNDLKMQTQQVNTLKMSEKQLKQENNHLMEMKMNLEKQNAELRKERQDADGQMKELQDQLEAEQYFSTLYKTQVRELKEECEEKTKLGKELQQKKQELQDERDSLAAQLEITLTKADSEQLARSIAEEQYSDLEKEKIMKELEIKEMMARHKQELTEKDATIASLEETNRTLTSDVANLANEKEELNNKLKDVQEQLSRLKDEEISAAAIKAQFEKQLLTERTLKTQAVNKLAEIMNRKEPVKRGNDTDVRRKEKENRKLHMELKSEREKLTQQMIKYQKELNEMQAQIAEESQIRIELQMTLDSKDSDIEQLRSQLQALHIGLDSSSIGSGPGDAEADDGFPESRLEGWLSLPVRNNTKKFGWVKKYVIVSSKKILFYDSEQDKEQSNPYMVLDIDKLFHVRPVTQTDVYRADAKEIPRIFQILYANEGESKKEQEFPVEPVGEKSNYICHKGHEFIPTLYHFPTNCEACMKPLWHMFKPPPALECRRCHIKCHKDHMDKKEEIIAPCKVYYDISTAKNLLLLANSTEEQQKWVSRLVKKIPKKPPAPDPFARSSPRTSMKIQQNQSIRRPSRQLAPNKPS
Rho-associated protein kinase, sequence (Q13464 whole entry, looked up): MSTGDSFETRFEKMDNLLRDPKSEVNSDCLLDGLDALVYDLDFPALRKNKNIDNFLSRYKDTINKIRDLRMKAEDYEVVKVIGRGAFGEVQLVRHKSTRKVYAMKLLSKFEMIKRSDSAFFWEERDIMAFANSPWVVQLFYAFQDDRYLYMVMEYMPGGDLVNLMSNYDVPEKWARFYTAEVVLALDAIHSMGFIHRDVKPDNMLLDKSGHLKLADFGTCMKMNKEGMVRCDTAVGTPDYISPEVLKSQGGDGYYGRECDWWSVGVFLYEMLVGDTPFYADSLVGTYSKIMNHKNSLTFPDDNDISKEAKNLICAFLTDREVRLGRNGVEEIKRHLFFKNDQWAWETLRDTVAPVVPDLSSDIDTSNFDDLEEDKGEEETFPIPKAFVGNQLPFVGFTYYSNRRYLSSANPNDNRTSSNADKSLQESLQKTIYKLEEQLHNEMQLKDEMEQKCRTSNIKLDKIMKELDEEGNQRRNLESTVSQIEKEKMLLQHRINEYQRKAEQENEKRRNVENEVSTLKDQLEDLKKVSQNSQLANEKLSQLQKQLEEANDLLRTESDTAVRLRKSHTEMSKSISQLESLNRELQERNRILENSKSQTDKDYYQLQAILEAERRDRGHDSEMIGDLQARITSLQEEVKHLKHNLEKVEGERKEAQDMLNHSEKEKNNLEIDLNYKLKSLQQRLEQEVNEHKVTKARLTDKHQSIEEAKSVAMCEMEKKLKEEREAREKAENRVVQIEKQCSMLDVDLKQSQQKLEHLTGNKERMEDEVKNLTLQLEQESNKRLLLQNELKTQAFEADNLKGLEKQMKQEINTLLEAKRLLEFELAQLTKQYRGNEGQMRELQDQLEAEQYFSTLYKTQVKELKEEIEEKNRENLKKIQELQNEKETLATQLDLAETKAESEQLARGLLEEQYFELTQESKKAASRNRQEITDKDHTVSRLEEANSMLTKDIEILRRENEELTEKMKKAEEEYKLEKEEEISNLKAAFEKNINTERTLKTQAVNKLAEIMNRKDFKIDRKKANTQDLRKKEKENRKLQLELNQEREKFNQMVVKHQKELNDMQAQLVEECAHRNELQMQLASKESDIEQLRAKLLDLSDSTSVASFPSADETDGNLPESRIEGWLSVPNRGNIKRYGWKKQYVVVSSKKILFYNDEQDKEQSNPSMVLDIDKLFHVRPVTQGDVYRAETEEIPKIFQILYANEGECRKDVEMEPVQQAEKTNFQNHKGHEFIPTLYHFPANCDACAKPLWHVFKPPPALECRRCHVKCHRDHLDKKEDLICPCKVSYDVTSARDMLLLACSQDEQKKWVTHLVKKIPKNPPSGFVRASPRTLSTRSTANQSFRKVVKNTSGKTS
Glycogen synthase kinase-3 beta, sequence (P49841 whole entry, canonical isoform): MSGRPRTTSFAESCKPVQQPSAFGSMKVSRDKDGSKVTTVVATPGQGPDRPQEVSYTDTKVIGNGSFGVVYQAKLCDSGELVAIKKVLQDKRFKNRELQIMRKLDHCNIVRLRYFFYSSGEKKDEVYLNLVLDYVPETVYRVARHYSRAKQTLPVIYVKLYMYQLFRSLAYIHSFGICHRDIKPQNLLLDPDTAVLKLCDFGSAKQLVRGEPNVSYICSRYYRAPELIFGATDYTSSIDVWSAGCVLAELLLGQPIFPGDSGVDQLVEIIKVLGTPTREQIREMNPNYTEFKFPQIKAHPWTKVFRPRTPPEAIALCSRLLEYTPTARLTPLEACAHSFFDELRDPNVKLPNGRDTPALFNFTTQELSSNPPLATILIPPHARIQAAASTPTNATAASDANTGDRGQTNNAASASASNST
Interleukin-1 receptor-associated kinase 4, sequence (Q9NWZ3 whole entry): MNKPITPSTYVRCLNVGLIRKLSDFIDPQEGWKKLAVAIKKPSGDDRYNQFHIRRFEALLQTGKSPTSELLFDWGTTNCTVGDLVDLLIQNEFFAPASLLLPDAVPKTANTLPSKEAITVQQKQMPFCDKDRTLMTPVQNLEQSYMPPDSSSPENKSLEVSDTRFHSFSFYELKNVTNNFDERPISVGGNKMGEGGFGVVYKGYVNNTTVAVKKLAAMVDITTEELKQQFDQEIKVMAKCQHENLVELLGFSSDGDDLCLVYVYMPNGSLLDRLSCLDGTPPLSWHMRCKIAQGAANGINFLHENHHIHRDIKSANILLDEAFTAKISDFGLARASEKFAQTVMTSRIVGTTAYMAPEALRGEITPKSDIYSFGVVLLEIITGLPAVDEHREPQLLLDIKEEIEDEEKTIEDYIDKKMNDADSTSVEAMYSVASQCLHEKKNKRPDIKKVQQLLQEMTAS
MAP/microtubule affinity-regulating kinase 3, sequence (P27448 whole entry): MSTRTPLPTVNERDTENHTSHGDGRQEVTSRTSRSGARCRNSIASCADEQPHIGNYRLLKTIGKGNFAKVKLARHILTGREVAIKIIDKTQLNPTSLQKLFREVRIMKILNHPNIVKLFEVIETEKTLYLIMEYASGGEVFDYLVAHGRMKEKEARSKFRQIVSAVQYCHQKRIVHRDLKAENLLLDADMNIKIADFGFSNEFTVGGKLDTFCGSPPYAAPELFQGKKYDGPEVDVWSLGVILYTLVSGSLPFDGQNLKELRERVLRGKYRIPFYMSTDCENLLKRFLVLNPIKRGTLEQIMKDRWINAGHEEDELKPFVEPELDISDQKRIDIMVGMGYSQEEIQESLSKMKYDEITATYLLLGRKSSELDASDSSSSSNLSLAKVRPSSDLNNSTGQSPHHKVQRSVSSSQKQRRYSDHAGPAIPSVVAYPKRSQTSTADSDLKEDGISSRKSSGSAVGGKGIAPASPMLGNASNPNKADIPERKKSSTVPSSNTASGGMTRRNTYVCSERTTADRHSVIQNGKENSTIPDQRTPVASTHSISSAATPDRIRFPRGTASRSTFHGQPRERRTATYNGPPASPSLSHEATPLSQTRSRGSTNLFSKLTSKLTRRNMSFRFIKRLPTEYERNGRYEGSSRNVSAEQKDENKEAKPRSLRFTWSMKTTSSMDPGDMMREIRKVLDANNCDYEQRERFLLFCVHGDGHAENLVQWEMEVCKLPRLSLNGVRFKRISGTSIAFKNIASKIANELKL
Calcium/calmodulin-dependent protein kinase type II subunit gamma, sequence (Q13555 whole entry, the tested form may be a part): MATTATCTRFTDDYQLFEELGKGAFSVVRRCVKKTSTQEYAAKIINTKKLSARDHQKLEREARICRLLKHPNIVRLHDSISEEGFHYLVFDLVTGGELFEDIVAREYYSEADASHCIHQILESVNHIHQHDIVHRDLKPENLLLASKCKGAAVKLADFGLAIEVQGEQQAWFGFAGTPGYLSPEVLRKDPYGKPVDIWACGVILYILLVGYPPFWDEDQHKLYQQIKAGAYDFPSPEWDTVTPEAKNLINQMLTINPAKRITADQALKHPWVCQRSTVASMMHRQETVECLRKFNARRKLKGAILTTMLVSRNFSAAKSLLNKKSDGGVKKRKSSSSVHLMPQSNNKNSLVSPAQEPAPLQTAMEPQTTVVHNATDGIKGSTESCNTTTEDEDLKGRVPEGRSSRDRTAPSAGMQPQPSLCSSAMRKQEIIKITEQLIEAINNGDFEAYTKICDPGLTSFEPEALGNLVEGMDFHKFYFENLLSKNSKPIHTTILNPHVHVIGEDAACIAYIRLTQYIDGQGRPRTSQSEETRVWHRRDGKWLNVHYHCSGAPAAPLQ

With `CCOc1cc(N2CCC(O)CC2)ccc1Nc1ncc2c(n1)N(C)c1ccccc1C(=O)N2C`, in the data set on HeLa, the result was Active. For the same molecule, the pIC50 in data set [1], in data set [3], in [4], in [7], in data set [10] and in [12] was less than 4.30 throughout. The inhibition (in general, the relative decrease from the control value, in per cent) in data set [2] is 24%; in data set [5] it was -9.5%; in [6], 14.1%; in data set [8], 30.6%; in data set [11], -3%; in data set [13], 11.3%. Moreover, the inhibition in [14] amounted to 9.2%. The concentration at 192 h in data set [9] stood at 12.8 µM.
